Converted amounts (≈) assume the structure as drawn. The source made the active and inactive calls. The rule behind the calls is not given here.
How the values were obtained:
[1] = target: Sterol 14-alpha demethylase (Trypanosoma cruzi (strain CL Brener)) (UniProt Q7Z1V1); test: (§1) Inhibition of Trypanosoma cruzi CYP51
[2] = Kinetic solubility of the compound in water up to 250 uM by laser nephelometry; format: physicochemical; settings: read-out: Kinetic_solubility
Method in brief: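 Measured in water after dilution from a DMSO solution of compound.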

[3] = Intrinsic clearance in CD-1 mouse liver microsomes at 0.5 uM after 30 mins in presence of NADPH by UPLC-MS/MS analysis; format: ADME, microsome; settings: 0.5 h
[4] = Selectivity ratio of pEC50 for African green monkey Vero cells to pEC50 for Trypanosoma cruzi amastigote forms infected in African green monkey Vero cells; format: toxicity
Method in brief: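 Ratio of Vero pEC50 to T. cruzi intracellular amastigote pEC50, with both values from the Vero-cell amastigote culture format.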

Vero = test: Cytotoxicity against African green monkey Vero cells; format: cell-based; settings: Chlorocebus sabaeus
[5] = target: Voltage-gated inwardly rectifying potassium channel KCNH2 (Homo sapiens, UniProt Q12809); test: Inhibition of human ERG
Trypanosoma cruzi = test: Antitrypanosomal activity against Trypanosoma cruzi amastigote forms infected in African green monkey Vero cells; format: functional, organism-based
Method in brief: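 T. cruzi amastigotes cultured intracellularly in Vero host cells. EC50 determined from concentration-response, reported as pEC50. Mean of two determinations ± range, or of three or more ± standard deviation, depending on the series.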

[6] = target: Sterol 14-alpha demethylase (Trypanosoma cruzi (strain CL Brener), UniProt Q7Z1V1); test: as §1
Aurora kinase B = Aurora kinase B (Homo sapiens, UniProt Q96GD4); test: Inhibition of aurora B (unknown origin)
Cannabinoid receptor 1 = Cannabinoid receptor 1 (Homo sapiens, UniProt P21554); test: Inhibition of CB1 (unknown origin)
Cannabinoid receptor 1, sequence (P21554 whole entry): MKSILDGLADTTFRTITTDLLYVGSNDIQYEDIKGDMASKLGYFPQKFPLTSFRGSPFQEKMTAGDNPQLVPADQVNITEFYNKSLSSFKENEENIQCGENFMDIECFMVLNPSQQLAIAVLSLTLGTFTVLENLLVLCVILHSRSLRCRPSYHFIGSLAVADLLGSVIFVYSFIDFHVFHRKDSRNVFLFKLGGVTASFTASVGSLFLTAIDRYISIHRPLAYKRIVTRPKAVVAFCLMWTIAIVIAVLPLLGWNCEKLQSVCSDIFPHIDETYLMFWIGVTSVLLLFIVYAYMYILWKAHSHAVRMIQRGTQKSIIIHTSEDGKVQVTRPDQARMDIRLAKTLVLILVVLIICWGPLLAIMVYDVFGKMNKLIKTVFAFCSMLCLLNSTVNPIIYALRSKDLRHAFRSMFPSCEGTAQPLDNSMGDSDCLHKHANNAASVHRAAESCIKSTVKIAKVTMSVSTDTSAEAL

Sterol 14-alpha demethylase (Trypanosoma cruzi (strain CL Brener)), sequence (Q7Z1V1 whole entry, looked up): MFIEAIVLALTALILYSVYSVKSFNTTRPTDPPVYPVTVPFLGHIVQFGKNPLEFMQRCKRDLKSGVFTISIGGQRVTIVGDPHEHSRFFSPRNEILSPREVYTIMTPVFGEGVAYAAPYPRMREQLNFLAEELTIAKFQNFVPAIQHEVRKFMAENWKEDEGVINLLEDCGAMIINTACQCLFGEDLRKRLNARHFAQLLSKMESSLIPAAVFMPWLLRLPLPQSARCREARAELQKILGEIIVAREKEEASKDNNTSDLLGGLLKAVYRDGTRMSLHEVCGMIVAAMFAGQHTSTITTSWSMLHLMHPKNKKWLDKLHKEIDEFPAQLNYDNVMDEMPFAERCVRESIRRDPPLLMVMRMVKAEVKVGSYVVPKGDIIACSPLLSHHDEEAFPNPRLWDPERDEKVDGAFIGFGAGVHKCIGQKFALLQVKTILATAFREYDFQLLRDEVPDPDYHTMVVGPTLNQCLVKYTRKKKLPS
Voltage-gated inwardly rectifying potassium channel KCNH2, sequence (Q12809 whole entry): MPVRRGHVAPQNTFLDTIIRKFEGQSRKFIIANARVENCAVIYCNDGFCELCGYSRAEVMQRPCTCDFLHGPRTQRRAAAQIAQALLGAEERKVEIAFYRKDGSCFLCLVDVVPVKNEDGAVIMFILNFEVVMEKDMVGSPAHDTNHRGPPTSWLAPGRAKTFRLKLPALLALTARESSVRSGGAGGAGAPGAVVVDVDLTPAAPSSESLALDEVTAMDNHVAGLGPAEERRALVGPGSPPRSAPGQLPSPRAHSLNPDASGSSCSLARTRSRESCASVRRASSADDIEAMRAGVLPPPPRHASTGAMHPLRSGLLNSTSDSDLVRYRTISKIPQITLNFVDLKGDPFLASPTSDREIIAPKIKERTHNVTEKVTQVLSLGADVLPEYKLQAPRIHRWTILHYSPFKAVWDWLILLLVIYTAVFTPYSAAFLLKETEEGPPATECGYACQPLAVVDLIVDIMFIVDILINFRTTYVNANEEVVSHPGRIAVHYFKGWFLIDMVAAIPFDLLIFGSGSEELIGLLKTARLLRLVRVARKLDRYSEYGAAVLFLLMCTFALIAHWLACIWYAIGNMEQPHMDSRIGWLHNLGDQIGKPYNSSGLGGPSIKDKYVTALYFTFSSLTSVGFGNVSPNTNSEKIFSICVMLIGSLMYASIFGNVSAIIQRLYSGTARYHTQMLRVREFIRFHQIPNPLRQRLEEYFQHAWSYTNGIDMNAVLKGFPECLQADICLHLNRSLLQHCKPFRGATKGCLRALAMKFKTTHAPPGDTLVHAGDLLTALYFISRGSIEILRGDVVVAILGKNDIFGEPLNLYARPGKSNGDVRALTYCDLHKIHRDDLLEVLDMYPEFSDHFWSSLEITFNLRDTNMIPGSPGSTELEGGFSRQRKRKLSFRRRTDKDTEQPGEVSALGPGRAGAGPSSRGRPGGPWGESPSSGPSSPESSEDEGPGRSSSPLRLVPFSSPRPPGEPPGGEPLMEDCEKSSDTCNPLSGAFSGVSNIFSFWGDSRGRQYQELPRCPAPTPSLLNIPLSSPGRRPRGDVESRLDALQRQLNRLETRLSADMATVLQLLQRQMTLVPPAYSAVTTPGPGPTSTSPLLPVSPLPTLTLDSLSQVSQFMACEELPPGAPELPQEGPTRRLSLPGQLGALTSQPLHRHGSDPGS
Sterol 14-alpha demethylase, sequence (Q7Z1V1 whole entry): as the sequence (Q7Z1V1 whole entry, looked up) above
Aurora kinase B, sequence (Q96GD4 whole entry): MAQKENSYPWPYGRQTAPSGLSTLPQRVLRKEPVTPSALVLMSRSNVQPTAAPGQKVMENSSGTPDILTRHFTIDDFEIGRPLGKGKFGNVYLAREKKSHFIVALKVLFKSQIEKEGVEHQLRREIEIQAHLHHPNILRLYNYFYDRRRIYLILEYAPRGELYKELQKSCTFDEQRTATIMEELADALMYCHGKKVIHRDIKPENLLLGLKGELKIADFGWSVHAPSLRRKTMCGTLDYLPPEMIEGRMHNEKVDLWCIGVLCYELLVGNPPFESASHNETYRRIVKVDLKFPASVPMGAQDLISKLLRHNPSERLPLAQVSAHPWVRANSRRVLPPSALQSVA

inhibition [1]	solubility kinetic [2]	CLH [3]	EC50 (Trypanosoma cruzi)	IC50 [6]	IC50 (Aurora kinase B)	IC50 (Cannabinoid receptor 1)	Structure (SMILES)	selectivity ratio [4]	EC50 (Vero)	IC50 [5]
inactive	> 250 µM	28 mL/min/g	–	–	–	–	Cc1cc(N(C)C)nc(NCc2ccccc2)n1	> 16	> 50.1 µM	–
inactive	> 250 µM	17 mL/min/g	0.398 µM	–	–	–	COc1cc(Nc2nc(C)cc(N(C)C)n2)ccc1F	80	–	5.01 µM
–	> 250 µM	35 mL/min/g	7.94 µM	–	–	–	COc1cc(Nc2nc(CO)cc(N(C)C)n2)ccc1F	> 6	> 50.1 µM	–
–	20 µM (≈ 8.15 µg/mL)	0.7 mL/min/g	0.158 µM	> 10 µM	–	–	COc1cc(OC)cc(C(=O)Nc2ccc(Nc3nc(C)cc(N(C)C)n3)cc2)c1	40	–	–
–	> 250 µM	15 mL/min/g	0.794 µM	–	–	–	COc1cccc(Nc2nc(C)cc(N(C)C)n2)c1	> 63	> 50.1 µM	–
–	–	–	1.26 µM	–	–	–	Cc1cc(N(C)C)nc(Nc2ccc(C(=O)NCc3ccccc3)cc2)n1	4	5.01 µM	–
–	> 250 µM	12 mL/min/g	1 µM	–	–	–	Cc1cc(N(C)C)nc(NCc2ccc(Cl)cc2)n1	25	25.1 µM	–
–	> 250 µM	14 mL/min/g	1.26 µM	–	–	–	Cc1cc(N(C)C)nc(Nc2ccc3c(c2)OCO3)n1	> 40	> 50.1 µM	–
–	110 µM (≈ 36.3 µg/mL)	–	25.1 µM	–	–	–	COc1cc(Nc2nc(N(C)C)cc(C(F)(F)F)n2)ccc1F	> 2	> 50.1 µM	–
–	> 250 µM	10 mL/min/g	1.58 µM	–	–	–	COc1ccc(Nc2nc(C)cc(N(C)C)n2)cc1	> 32	> 50.1 µM	–
–	> 250 µM	11 mL/min/g	1.26 µM	–	–	–	Cc1cc(N(C)C)nc(N[C@H](C)c2ccccc2)n1	> 40	> 50.1 µM	–
–	160 µM (≈ 42 µg/mL)	29 mL/min/g	3.98 µM	–	–	–	COc1cc(Nc2nccc(N(C)C)n2)ccc1F	> 13	> 50.1 µM	–
–	–	–	0.794 µM	–	–	–	COc1ccccc1NC(=O)c1ccc(Nc2nc(C)cc(N(C)C)n2)cc1	1.3	0.631 µM	–
–	170 µM (≈ 51.7 µg/mL)	50 mL/min/g	–	–	–	–	COc1cc(Nc2nc(C(C)C)cc(N(C)C)n2)ccc1F	> 25	> 50.1 µM	–

Second part, the compound before the results:

Structure (SMILES)	inhibition [1]	solubility kinetic [2]	CLH [3]	EC50 (Trypanosoma cruzi)	IC50 [6]	IC50 (Aurora kinase B)	IC50 (Cannabinoid receptor 1)	selectivity ratio [4]	EC50 (Vero)	IC50 [5]
COc1cc(Nc2cc(C)nc(NCc3ccccc3)n2)ccc1F	–	180 µM (≈ 60.9 µg/mL)	10 mL/min/g	–	–	–	–	63	5.01 µM	–
Cc1cc(N(C)C)nc(NC2CCN(C(=O)Cc3ccc(F)cc3F)CC2)n1	–	–	–	–	–	–	–	> 16	> 50.1 µM	–
COc1cc(Nc2nc(C)cc(N3CCCCC3)n2)ccc1F	–	160 µM (≈ 50.6 µg/mL)	17 mL/min/g	1 µM	–	–	–	16	15.8 µM	–
COc1cc(Nc2nc(C)cc(N3CCCC(C#N)C3)n2)ccc1F (centres undefined)	–	219 µM (≈ 74.8 µg/mL)	–	7.94 µM	–	–	–	5	–	–
Cc1cc(Nc2ccc(F)cc2)nc(NCc2ccccc2)n1	–	> 250 µM	10 mL/min/g	0.398 µM	–	–	–	20	7.94 µM	–
CCOC1CCCN(c2cc(C)nc(Nc3ccc(F)c(OC)c3)n2)C1 (centres undefined)	–	> 250 µM	35 mL/min/g	1.58 µM	–	–	–	16	25.1 µM	–
COc1cc(Nc2nc(C)cc(NCc3ccccc3)n2)ccc1F	–	> 250 µM	8 mL/min/g	0.794 µM	–	–	–	6.3	5.01 µM	–
Cc1cc(N(C)C)nc(Nc2ccc(C(=O)N3CCCCC3)cc2)n1	–	–	–	–	–	–	–	> 25	> 50.1 µM	–
COc1cc(OC)cc(C(=O)N[C@H]2CC[C@H](Nc3nc(C)cc(N(C)C)n3)CC2)c1	inactive	> 250 µM	4.2 mL/min/g	0.398 µM	–	0.0398 µM	0.0631 µM	100	–	3.98 µM
COc1cccc(Nc2cc(C)nc(NCc3ccccc3)n2)c1	–	> 250 µM	20 mL/min/g	0.2 µM	–	–	–	40	7.94 µM	–
COc1cc(Nc2nc(C)cc(N3CCCC3)n2)ccc1F	–	220 µM (≈ 66.5 µg/mL)	14 mL/min/g	–	–	–	–	63	–	–
COc1cc(Nc2nc(C)cc(N3CCC(F)(F)C3)n2)ccc1F	–	> 250 µM	35 mL/min/g	7.94 µM	–	–	–	4	–	–
COc1cc(Nc2nc(C(=O)N3CCCC3)cc(N(C)C)n2)ccc1F	–	> 250 µM	3.4 mL/min/g	–	–	–	–	> 1.6	> 50.1 µM	–
Cc1cc(N(C)C)nc(N[C@H]2CC[C@H](NC(=O)c3ccccc3)CC2)n1	–	> 250 µM	–	1.26 µM	–	–	–	> 40	> 50.1 µM	–
COc1cc(Nc2nc(C)cc(N3CCOCC3)n2)ccc1F	–	> 250 µM	18 mL/min/g	7.94 µM	–	–	–	> 6	> 50.1 µM	–
Cc1cc(N(C)C)nc(NCC2CCOCC2)n1	–	> 250 µM	3.8 mL/min/g	15.8 µM	–	–	–	> 3	> 50.1 µM	–

— ChEMBL document CHEMBL4229528, “2,4-Diamino-6-methylpyrimidines for the potential treatment of Chagas' disease” (Bioorg Med Chem Lett, 2018)
